Experimental data from ChEMBL document CHEMBL5038587, “Synthesis of Methoxy-, Methylenedioxy-, Hydroxy-, and Halo-Substituted Benzophenanthridinone Derivatives as DNA Topoisomerase IB (TOP1) and Tyrosyl-DNA Phosphodiesterase 1 (TDP1) Inhibitors and Their Biological Activity for Drug-Resistant Cancer” (J Med Chem, 2021).
Active and inactive are the calls of the source. No cut-off for these calls is given here.

What was measured:
[1] = system: MCF7; assay: Induction of DNA damage in human MCF7/TDP1 cells assessed as decrease in TPT-induced gammaH2AX foci at 2 uM measured after 6 hrs by DAPI staining based immunofluorescence assay; type: functional; set-up: scale not given: the % may be the effect or the level left
Method in brief: (§1)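 Fixed in 4% paraformaldehyde, permeabilized with 0.5% Triton X-100, blocked in 5% goat serum. Stained with γH2AX antibody overnight at 4 °C, then Alexa 488 secondary plus DAPI 2 µg/mL. Foci counted by confocal microscopy, at least three independent repeats.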

[2] = target: T1, Tyrosyl-DNA phosphodiesterase 1 (Homo sapiens, UniProt Q9NUW8); assay: Induction of TDP1-DNA complex formation in human […] cells at 10 to 100 uM in presence of TPT by ICE assay; type: cell-based; conditions: dose 10-100 µM
Method in brief: (§2)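 Genomic DNA isolated with DNAzol and ethanol precipitation, then 2 µg slot-blotted onto nitrocellulose in 25 mM NaH2PO4 pH 6.5. Probed with rabbit anti-TDP1 (1:1000) overnight at 4 °C, then HRP secondary, with chemiluminescent read-out.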

[3] = target: T1, Tyrosyl-DNA phosphodiesterase 1; assay: Induction of TDP1-DNA complex formation in human MCF7/TDP1 cells at 10 uM by ICE assay; type: cell-based; method in brief: as §2
[4] = target: T1, Tyrosyl-DNA phosphodiesterase 1; assay: Induction of TDP1-DNA complex formation in human MCF7 cells at 10 to 100 uM in presence of TPT by ICE assay; type: cell-based; conditions: dose 10-100 µM; method in brief: as §2
[5] = target: T1, Tyrosyl-DNA phosphodiesterase 1; assay: Induction of TDP1-DNA complex formation in human MCF7 cells at 10 uM by ICE assay; type: cell-based; method in brief: as §2
[6] = system: DU-145; assay: Cytotoxicity against human DU145 cells assessed as cell growth inhibition after 72 hrs by MTT assay; type: functional
Method in brief: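 Compounds predissolved in DMSO, tested in a five-dose series from 0.01 to 100 µM for 72 h, then read by MTT. Percent viability inhibition is taken against control, and GI50 is fitted by nonlinear regression.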

[7] = system: MCF7; assay: Cytotoxicity against human MCF-7/TDP1 cells assessed as cell growth inhibition after 72 hrs by MTT assay; type: functional
Method in brief: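 MCF-7/TDP1 is a TDP1-overexpressing line made by transfecting parental MCF-7, grown in RPMI 1640 or DMEM with 10% FBS at 37 °C, 5% CO2. DMSO-dissolved compounds tested at five doses from 0.01 to 100 µM, read by MTT. GI50 (mean ± SD, at least three repeats) fitted by nonlinear regression against control.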

[8] = system: MCF7; assay: Induction of DNA damage in human MCF7/TDP1 cells assessed as increase in gammaH2AX foci at 1 uM measured after 6 hrs by DAPI staining based immunofluorescence assay; type: functional; method in brief: as §1
[9] = system: MCF7; assay: Induction of DNA damage in human MCF7 cells assessed as decrease in TPT-induced gammaH2AX foci at 1 uM measured after 6 hrs by DAPI staining based immunofluorescence assay; type: functional; set-up: scale not given: the % may be the effect or the level left; method in brief: as §1
[10] = system: MCF7; assay: Induction of DNA damage in human MCF7 cells assessed as decrease in TPT-induced gammaH2AX foci at 2 uM measured after 6 hrs by DAPI staining based immunofluorescence assay; type: functional; set-up: scale not given: the % may be the effect or the level left; method in brief: as §1
[11] = system: MCF7; assay: Induction of DNA damage in human MCF7/TDP1 cells assessed as decrease in TPT-induced gammaH2AX foci at 1 uM measured after 6 hrs by DAPI staining based immunofluorescence assay; type: functional; set-up: scale not given: the % may be the effect or the level left; method in brief: as §1
[12] = system: MCF7; assay: Induction of apoptosis in human MCF7 cells assessed as necrotic cells at 1 uM measured after 24 hrs by Annexin V-FITC/propidium iodide staining based flow cytometry (Rvb=0.83%); type: functional
Method in brief: (§3)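 MCF-7 cells (2×10^5 per dish) exposed to compound at 1, 2 or 4 µM for 24 h. Cells resuspended in binding buffer and stained with Annexin V-FITC plus propidium iodide for 15 min at 25 °C in the dark. Viable, early apoptotic, late apoptotic and necrotic fractions quantified by flow cytometry.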

[13] = system: MCF7; assay: Induction of apoptosis in human MCF7 cells assessed as late apoptotic cells at 1 uM measured after 24 hrs by Annexin V-FITC/propidium iodide staining based flow cytometry (Rvb=0%); type: functional; method in brief: as §3
[14] = system: MCF7; assay: Induction of apoptosis in human MCF7 cells assessed as viable cells at 1 uM measured after 24 hrs by Annexin V-FITC/propidium iodide staining based flow cytometry (Rvb=99.05%); type: functional; conditions: read-out: Activity; method in brief: as §3
[15] = system: MCF7; assay: Induction of apoptosis in human MCF7 cells assessed as early apoptotic cells at 1 uM measured after 24 hrs by Annexin V-FITC/propidium iodide staining based flow cytometry (Rvb=0.12%); type: functional; method in brief: as §3
[16] = system: MCF7; assay: Induction of apoptosis in human MCF7 cells assessed as necrotic cells at 2 uM measured after 24 hrs by Annexin V-FITC/propidium iodide staining based flow cytometry; type: functional; method in brief: as §3
[17] = system: MCF7; assay: Induction of apoptosis in human MCF7 cells assessed as late apoptotic cells at 2 uM measured after 24 hrs by Annexin V-FITC/propidium iodide staining based flow cytometry (Rvb=0%); type: functional; method in brief: as §3
[18] = system: MCF7; assay: Induction of apoptosis in human MCF7 cells assessed as viable cells at 2 uM measured after 24 hrs by Annexin V-FITC/propidium iodide staining based flow cytometry (Rvb=99.05%); type: functional; conditions: read-out: Activity; method in brief: as §3
[19] = system: MCF7; assay: Induction of apoptosis in human MCF7 cells assessed as early apoptotic cells at 2 uM measured after 24 hrs by Annexin V-FITC/propidium iodide staining based flow cytometry (Rvb=0.12%); type: functional; method in brief: as §3
[20] = system: MCF7; assay: Induction of apoptosis in human MCF7 cells assessed as necrotic cells at 4 uM measured after 24 hrs by Annexin V-FITC/propidium iodide staining based flow cytometry (Rvb=0.83%); type: functional; method in brief: as §3
[21] = system: MCF7; assay: Induction of apoptosis in human MCF7 cells assessed as late apoptotic cells at 4 uM measured after 24 hrs by Annexin V-FITC/propidium iodide staining based flow cytometry (Rvb=0%); type: functional; method in brief: as §3
[22] = system: MCF7; assay: Induction of apoptosis in human MCF7 cells assessed as viable cells at 4 uM measured after 24 hrs by Annexin V-FITC/propidium iodide staining based flow cytometry (Rvb=99.05%); type: functional; conditions: read-out: Activity; method in brief: as §3
[23] = system: MCF7; assay: Induction of apoptosis in human MCF7 cells assessed as early apoptotic cells at 4 uM measured after 24 hrs by Annexin V-FITC/propidium iodide staining based flow cytometry(Rvb=0.12%); type: functional; method in brief: as §3
[24] = system: MCF7; assay: Synergistic cytotoxicity against human MCF7 cells assessed as combination index measured after 96 hrs in presence of TPT by MTT assay; type: functional
[25] = system: MCF7; assay: Synergistic cytotoxicity against human MCF7/TDP1 cells assessed as combination index measured after 96 hrs in presence of TPT by MTT assay; type: functional
[26] = target: T2, DNA topoisomerase 1 (Homo sapiens) (UniProt P11387); assay: Inhibition of recombinant TOP1 (unknown origin) at 1 uM using 3'-[32P]-labeled 117 bp DNA oligonucleotides as substrate incubated for 20 mins by PAGE analysis relative to CPT
T2 sequence (whole entry): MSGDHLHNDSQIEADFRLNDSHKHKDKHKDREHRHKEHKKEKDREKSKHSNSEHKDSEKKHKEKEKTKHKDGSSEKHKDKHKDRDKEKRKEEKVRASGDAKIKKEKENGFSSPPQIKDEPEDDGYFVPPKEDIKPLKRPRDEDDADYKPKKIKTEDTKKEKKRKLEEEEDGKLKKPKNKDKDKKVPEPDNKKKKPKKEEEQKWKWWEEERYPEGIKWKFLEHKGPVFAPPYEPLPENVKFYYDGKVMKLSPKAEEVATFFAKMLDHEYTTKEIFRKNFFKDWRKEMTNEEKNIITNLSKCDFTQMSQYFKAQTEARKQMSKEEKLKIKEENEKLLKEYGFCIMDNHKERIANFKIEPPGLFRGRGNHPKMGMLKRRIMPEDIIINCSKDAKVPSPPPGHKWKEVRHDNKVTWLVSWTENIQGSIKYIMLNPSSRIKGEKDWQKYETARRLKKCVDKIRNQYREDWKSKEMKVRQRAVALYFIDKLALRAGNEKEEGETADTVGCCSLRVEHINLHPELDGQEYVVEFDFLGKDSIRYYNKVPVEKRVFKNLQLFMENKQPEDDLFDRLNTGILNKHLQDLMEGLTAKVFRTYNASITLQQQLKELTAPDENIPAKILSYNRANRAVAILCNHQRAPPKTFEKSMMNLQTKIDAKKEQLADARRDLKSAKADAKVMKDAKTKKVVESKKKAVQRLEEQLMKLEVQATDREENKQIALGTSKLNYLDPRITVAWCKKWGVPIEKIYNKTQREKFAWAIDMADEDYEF
Method in brief: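 3'-[32P]-labeled 117 bp oligonucleotide (~2 nM) with recombinant TOP1 and compound, 25 °C, 20 min. Buffer: 10 mM Tris-HCl pH 7.5, 50 mM KCl, 5 mM MgCl2, 0.1 mM EDTA, BSA. Stopped with 0.5% SDS and run on 20% denaturing PAGE with phosphorimaging.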

[27] = target: T1, Tyrosyl-DNA phosphodiesterase 1; assay: Induction of TDP1-DNA complex formation in human MCF7 cells at 100 uM by ICE assay; type: cell-based; method in brief: as §2
[28] = system: MCF7/TDP1; assay: Induction of DNA damage in human MCF7/TDP1 cells assessed as decrease in gammaH2AX foci at 2 uM measured after 6 hrs by DAPI staining based immunofluorescence assay; set-up: scale not given: the % may be the effect or the level left
[29] = system: MCF7; assay: Synergistic cytotoxicity against human MCF7/TDP1 cells at 100 nM after 96 hrs in presence of 12-(2-(Dimethylamino)ethyl)-1,2-dihydroxy-[1,3]dioxolo[4',5':4,5]benzo[1,2-c]phenanthridine-13(12H)-one by MTT assay; type: functional
[30] = system: MCF7; assay: Synergistic cytotoxicity against human MCF7/TDP1 cells at 100 nM after 96 hrs by MTT assay; type: functional
[31] = system: MCF7; assay: Synergistic cytotoxicity against human MCF7 cells at 50 nM after 96 hrs in presence of 12-(2-(Dimethylamino)ethyl)-1,2-dihydroxy-[1,3]dioxolo[4',5':4,5]benzo[1,2-c]phenanthridine-13(12H)-one by MTT assay; type: functional
[32] = system: MCF7; assay: Synergistic cytotoxicity against human MCF7 cells at 50 nM after 96 hrs by MTT assay; type: functional
[33] = system: MCF7; assay: Induction of DNA damage in human MCF7/TDP1 cells assessed as increase in gammaH2AX foci measured after 6 hrs by DAPI staining based immunofluorescence assay; type: functional; method in brief: as §1

T1 sequence (Q9NUW8 whole entry): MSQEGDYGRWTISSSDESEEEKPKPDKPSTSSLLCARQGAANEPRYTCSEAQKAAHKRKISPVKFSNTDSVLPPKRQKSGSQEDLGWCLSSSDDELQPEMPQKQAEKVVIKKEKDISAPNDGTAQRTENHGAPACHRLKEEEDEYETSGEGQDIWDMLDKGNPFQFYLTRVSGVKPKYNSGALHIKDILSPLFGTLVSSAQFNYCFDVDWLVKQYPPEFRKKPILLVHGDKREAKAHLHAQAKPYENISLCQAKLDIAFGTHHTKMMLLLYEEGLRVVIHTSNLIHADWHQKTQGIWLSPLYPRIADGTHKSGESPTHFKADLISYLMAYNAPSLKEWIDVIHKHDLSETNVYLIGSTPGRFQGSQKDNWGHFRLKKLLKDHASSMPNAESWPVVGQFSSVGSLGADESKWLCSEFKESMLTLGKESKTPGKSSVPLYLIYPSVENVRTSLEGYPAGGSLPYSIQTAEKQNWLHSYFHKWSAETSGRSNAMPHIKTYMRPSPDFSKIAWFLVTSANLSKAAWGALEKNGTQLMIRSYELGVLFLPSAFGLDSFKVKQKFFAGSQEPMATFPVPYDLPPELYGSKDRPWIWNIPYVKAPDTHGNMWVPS

Q: Which results are given for `CN(C)CCn1c(=O)c2c(O)c(O)ccc2c2ccc3cc4c(cc3c21)OCO4`?
A: Activity [1]: 18%; Activity [2]: Active; Activity [3]: Active; Activity [4]: Active; Activity [5]: inactive; GI50 [6]: 800 nM; GI50 [7]: 3980 nM; Activity [8]: 22%; Activity [9]: 14%; Activity [10]: 18%; Activity [11]: 14%; Activity [12]: 0.16%; Activity [13]: 0.73%; viability at 1 µM [14]: 70.1%; Activity [15]: 28.99%; Activity [16]: 14.71%; Activity [17]: 24.3%; viability at 2 µM [18]: 39.7%; Activity [19]: 21.31%; Activity [20]: 9.31%; Activity [21]: 48.46%; viability at 4 µM [22]: 15.7%; Activity [23]: 26.53%; CI [24]: <0.3; CI [25]: <0.3; inhibition [26]: 75%; Activity [27]: Active; Activity [28]: 28%

Q: How did the Activity [29] turn out when `CC[C@@]1(O)C(=O)OCc2c1cc1n(c2=O)Cc2cc3c(CN(C)C)c(O)ccc3nc2-1` [TOPOTECAN] was run?
A: 86%

Q: What about the Activity [30] of the same compound?
A: 19%

Q: What about the Activity [31] of the same compound?
A: 87%

Q: What about the Activity [32] of the same compound?
A: 23%

Q: And the Activity [5]?
A: inactive

Q: And the GI50 [7]?
A: 2590 nM

Q: And the Activity [33]?
A: 34%

Q: What about the Activity [8] of the same compound?
A: 34%
